From ChEMBL document CHEMBL1124137, “Synthesis and testing of quinone-based bis(2,2-dimethyl-1-aziridinyl)phosphinyl carbamates as radiation-potentiating antitumor agents” (1988)

Experiments:
Format in all cases: functional
Mus musculus [1] = assay: Median survival time (MST) of treated mice infected by P-388 leukemia, as percent of the MST of untreated controls when treated with a dose of 16 mg/Kg of compound
In short: (§1)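 P-388 leukemia kept as ascites in DBA/2 mice. CDF1 female mice (16–20 g) received 10⁶ cells; six mice per dose and 10 untreated leukemia controls. Drug in water with Tween 80, given within 15 min of dissolution as a single ip injection on day 1 after implant. Mice observed until death; %T/C is treated over control median survival time. Average weight change taken on day 5.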

Mus musculus [2] = assay: Average weight change on day 5 in mice infected by P-388 leukemia when treated with a dose of 64 mg/Kg of compound
In short: (§2)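 P-388 leukemia kept as ascites in DBA/2 mice; 10⁶ cells implanted into female CDF₁ mice (16–20 g), six mice per dose, 10 untreated leukemia controls. Compound dissolved in water with Tween 80 and given as a single ip injection on day 1 after implant, within 15 min of dissolving. Body weight change averaged on day 5.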

Mus musculus [3] = assay: Average weight change on day 5 in mice infected by P-388 leukemia when treated with a dose of 8 mg/Kg of compound; in short: as §2
Mus musculus [4] = assay: Average weight change on day 5 in mice infected by P-388 leukemia when treated with a dose of 128 mg/Kg of compound; in short: as §2
Mus musculus [5] = assay: Median survival time (MST) of treated mice infected by P-388 leukemia, as percent of the MST of untreated controls when treated with a dose of 128 mg/Kg of compound; in short: as §1
Mus musculus [6] = assay: Median survival time (MST) of treated mice infected by P-388 leukemia, as percent of the MST of untreated controls when treated with a dose of 8 mg/Kg of compound; in short: as §1
Mus musculus [7] = assay: Median survival time (MST) of treated mice infected by P-388 leukemia, as percent of the MST of untreated controls when treated with a dose of 64 mg/Kg of compound; in short: as §1
Mus musculus [8] = assay: Median survival time (MST) of treated mice infected by P-388 leukemia, as percent of the MST of untreated controls when treated with a dose of 256 mg/Kg of compound; in short: as §1
Mus musculus [9] = assay: Average weight change on day 5 in mice infected by P-388 leukemia when treated with a dose of 16 mg/Kg of compound; in short: as §2
Mus musculus [10] = assay: Median survival time (MST) of treated mice infected by P-388 leukemia, as percent of the MST of untreated controls when treated with a dose of 32 mg/Kg of compound; in short: as §1
Mus musculus [11] = assay: Average weight change on day 5 in mice infected by P-388 leukemia when treated with a dose of 32 mg/Kg of compound; in short: as §2
Mus musculus [12] = assay: Average weight change on day 5 in mice infected by P-388 leukemia when treated with a dose of 256 mg/Kg of compound; in short: as §2
Mus musculus [13] = assay: Median survival time (MST) of treated mice infected by P-388 leukemia, as percent of the MST of untreated controls when treated with a dose of 200 mg/Kg of compound; in short: as §1
Mus musculus [14] = assay: Median survival time (MST) of treated mice infected by P-388 leukemia, as percent of the MST of untreated controls when treated with a dose of 100 mg/Kg of compound; in short: as §1
Mus musculus [15] = assay: Average weight change on day 5 in mice infected by P-388 leukemia when treated with a dose of 400 mg/Kg of compound; in short: as §1
Mus musculus [16] = assay: Median survival time (MST) of treated mice infected by P-388 leukemia, as percent of the MST of untreated controls when treated with a dose of 50 mg/Kg of compound; in short: as §1
Mus musculus [17] = assay: Average weight change on day 5 in mice infected by P-388 leukemia when treated with a dose of 200 mg/Kg of compound; in short: as §1
Mus musculus [18] = assay: Median survival time (MST) of treated mice infected by P-388 leukemia, as percent of the MST of untreated controls when treated with a dose of 400 mg/Kg of compound; in short: as §1
Mus musculus [19] = assay: Average weight change on day 5 in mice infected by P-388 leukemia when treated with a dose of 50 mg/Kg of compound; in short: as §1
Mus musculus [20] = assay: Average weight change on day 5 in mice infected by P-388 leukemia when treated with a dose of 100 mg/Kg of compound; in short: as §1

| Compound | T/C (Mus musculus [1]) | AWC (Mus musculus [2]) | AWC (Mus musculus [3]) | AWC (Mus musculus [4]) | T/C (Mus musculus [5]) | T/C (Mus musculus [6]) | T/C (Mus musculus [7]) | T/C (Mus musculus [8]) | AWC (Mus musculus [9]) | T/C (Mus musculus [10]) | AWC (Mus musculus [11]) | AWC (Mus musculus [12]) | T/C (Mus musculus [13]) | T/C (Mus musculus [14]) | AWC (Mus musculus [15]) | T/C (Mus musculus [16]) | AWC (Mus musculus [17]) | T/C (Mus musculus [18]) | AWC (Mus musculus [19]) | AWC (Mus musculus [20]) |
| --- | --- | --- | --- | --- | --- | --- | --- | --- | --- | --- | --- | --- | --- | --- | --- | --- | --- | --- | --- | --- |
| CC1(C)CN1P(=O)(NC(=O)OCC/N=C1C(O)=C(Cl)/C(=N\CCOC(=O)NP(=O)(N2CC2(C)C)N2CC2(C)C)C(O)=C/1Cl)N1CC1(C)C (stereo not given) | 124% | -1.2 g | -0.4 g | -0.9 g | 135% | 118% | 124% | 165% | -1.1 g | 129% | -0.6 g | -2.1 g |  |  |  |  |  |  |  |  |
| CCOC(=O)NP(=O)(N1CC1(C)C)N1CC1(C)C (stereo not given) [METUREDEPA] |  |  |  |  |  |  |  |  |  |  |  |  | 231% | 181% | -1.3 g | 163% | -0.2 g | 244% | -0.7 g | -0.4 g |
